# Data from ChEMBL document CHEMBL1649231, “In vitro activities of panduratin A against clinical Staphylococcus strains” (2009).
# Legend:
# Type in all cases: functional
# [1] = test system: Staphylococcus aureus; assay: Bactericidal activity against methicillin-susceptible Staphylococcus aureus after 24 hrs by plate counting method
# Procedure, shortened: (§1)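 Clinical staphylococcal isolates from patient body fluids, blood, genital secretions, pus or sputum; species by conventional methods or Vitek. Twofold dilutions in Mueller-Hinton broth, inoculum 5 × 10^5 CFU/ml, 37°C aerobic 24 h (CLSI M7-A6 microdilution). About 100 μl from each well without visible growth spread on MHA; 37°C 24 h. MBC = lowest concentration giving no growth on agar.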
# [2] = test system: Mammaliicoccus sciuri; assay: Antimicrobial activity against methicillin-resistant coagulase-negative Staphylococcus sciuri after 24 hrs by broth microdilution method
# Procedure, shortened: (§2)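 Clinical isolates came from blood, body fluids, genital secretions, pus or sputum, identified conventionally or by Vitek. MICs were run by CLSI M7-A6 broth microdilution in Mueller-Hinton broth with 5 × 10^5 CFU/ml inoculum. Agents were twofold serially diluted, starting from 10% DMSO. Drug-free and uninoculated controls were included. Plates were incubated aerobically at 37°C for 24 h; MIC is the lowest concentration giving no visible growth.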
# [3] = test system: Staphylococcus haemolyticus; assay: Bactericidal activity against methicillin-resistant coagulase-negative Staphylococcus haemolyticus after 24 hrs by plate counting method
# [4] = test system: Staphylococcus hominis; assay: Bactericidal activity against methicillin-resistant coagulase-negative Staphylococcus hominis after 24 hrs by plate counting method
# [5] = test system: Staphylococcus simulans; assay: Bactericidal activity against methicillin-susceptible coagulase-negative Staphylococcus simulans after 24 hrs by plate counting method; procedure, shortened: as §1
# [6] = test system: Hoylesella loescheii; assay: Bactericidal activity against Prevotella loescheii
# [7] = test system: Hoylesella loescheii; assay: Antimicrobial activity against Prevotella loescheii
# [8] = test system: Mammaliicoccus sciuri; assay: Bactericidal activity against methicillin-susceptible coagulase-negative Staphylococcus sciuri after 24 hrs by plate counting method; procedure, shortened: as §1
# [9] = test system: Staphylococcus hominis; assay: Antimicrobial activity against methicillin-susceptible coagulase-negative Staphylococcus hominis after 24 hrs by broth microdilution method; procedure, shortened: as §2
# [10] = test system: Porphyromonas gingivalis; assay: Antimicrobial activity against Porphyromonas gingivalis
# [11] = test system: Staphylococcus epidermidis; assay: Bactericidal activity against methicillin-susceptible coagulase-negative Staphylococcus epidermidis after 24 hrs by plate counting method; procedure, shortened: as §1
# [12] = test system: Prevotella intermedia; assay: Bactericidal activity against Prevotella intermedia
# [13] = test system: Cutibacterium acnes; assay: Antimicrobial activity against Propionibacterium acnes
# [14] = test system: Streptococcus mutans; assay: Antimicrobial activity against Streptococcus mutans
# [15] = test system: Staphylococcus simulans; assay: Antimicrobial activity against methicillin-resistant coagulase-negative Staphylococcus simulans after 24 hrs by broth microdilution method; procedure, shortened: as §2
# [16] = test system: Cutibacterium acnes; assay: Bactericidal activity against Propionibacterium acnes
# [17] = test system: Staphylococcus simulans; assay: Antimicrobial activity against methicillin-susceptible coagulase-negative Staphylococcus simulans after 24 hrs by broth microdilution method; procedure, shortened: as §2
# [18] = test system: Streptococcus mutans; assay: Bactericidal activity against Streptococcus mutans
# [19] = test system: Staphylococcus aureus; assay: Antimicrobial activity against methicillin-susceptible Staphylococcus aureus after 24 hrs by broth microdilution method; procedure, shortened: as §2
# [20] = test system: Staphylococcus simulans; assay: Bactericidal activity against methicillin-resistant coagulase-negative Staphylococcus simulans after 24 hrs by plate counting method; procedure, shortened: as §1
# [21] = test system: Staphylococcus aureus; assay: Antimicrobial activity against methicillin-resistant Staphylococcus aureus after 24 hrs by broth microdilution method; procedure, shortened: as §2
# [22] = test system: Staphylococcus aureus; assay: Bactericidal activity against methicillin-resistant Staphylococcus aureus after 24 hrs by plate counting method; details: Staphylococcus aureus, 24 h
# [23] = test system: Mammaliicoccus sciuri; assay: Bactericidal activity against methicillin-resistant coagulase-negative Staphylococcus sciuri after 24 hrs by plate counting method; procedure, shortened: as §1
# [24] = test system: Staphylococcus epidermidis; assay: Bactericidal activity against methicillin-resistant coagulase-negative Staphylococcus epidermidis after 24 hrs by plate counting method
# [25] = test system: Staphylococcus haemolyticus; assay: Antimicrobial activity against methicillin-resistant coagulase-negative Staphylococcus haemolyticus after 24 hrs by broth microdilution method; procedure, shortened: as §2
# [26] = test system: Staphylococcus epidermidis; assay: Antimicrobial activity against methicillin-resistant coagulase-negative Staphylococcus epidermidis after 24 hrs by broth microdilution method; procedure, shortened: as §2
# [27] = test system: Porphyromonas gingivalis; assay: Bactericidal activity against Porphyromonas gingivalis
# [28] = test system: Staphylococcus epidermidis; assay: Antimicrobial activity against methicillin-susceptible coagulase-negative Staphylococcus epidermidis after 24 hrs by broth microdilution method; procedure, shortened: as §2
# [29] = test system: Staphylococcus haemolyticus; assay: Antimicrobial activity against methicillin-susceptible coagulase-negative Staphylococcus haemolyticus after 24 hrs by broth microdilution method; procedure, shortened: as §2
# [30] = test system: Prevotella intermedia; assay: Antimicrobial activity against Prevotella intermedia
# [31] = test system: Staphylococcus hominis; assay: Bactericidal activity against methicillin-susceptible coagulase-negative Staphylococcus hominis after 24 hrs by plate counting method; procedure, shortened: as §1
# [32] = test system: Staphylococcus haemolyticus; assay: Bactericidal activity against methicillin-susceptible coagulase-negative Staphylococcus haemolyticus after 24 hrs by plate counting method; procedure, shortened: as §1
# [33] = test system: Staphylococcus hominis; assay: Antimicrobial activity against methicillin-resistant coagulase-negative Staphylococcus hominis after 24 hrs by broth microdilution method; procedure, shortened: as §2
# [34] = test system: Mammaliicoccus sciuri; assay: Antimicrobial activity against methicillin-susceptible coagulase-negative Staphylococcus sciuri after 24 hrs by broth microdilution method; procedure, shortened: as §2
# [35] = Staphylococcus haemolyticus, 24 h
# [36] = Staphylococcus epidermidis, 24 h
smiles,measurement,setting,value
COc1cc(O)c(C(=O)[C@@H]2[C@H](CC=C(C)C)C(C)=CC[C@H]2c2ccccc2)c(O)c1 [PANDURATIN A],MBC50,[1],2 µg/mL
same,MBC90,[1],4 µg/mL
same,MBC,"[1]; Staphylococcus aureus, 24 h",1 µg/mL
same,MIC50,[2],0.25 µg/mL
same,MIC90,[2],1 µg/mL
same,MBC50,[3],2 µg/mL
same,MBC,[3]; [35],1 µg/mL
same,MBC50,[4],2 µg/mL
same,MBC,"[4]; Staphylococcus hominis, 24 h",1 µg/mL
same,MBC50,[5],1 µg/mL
same,MBC90,[5],4 µg/mL
same,MBC,"[5]; Staphylococcus simulans, 24 h",0.125 µg/mL
same,MBC,[6],8 µg/mL
same,MIC,[7],4 µg/mL
same,MBC50,[8],1 µg/mL
same,MBC90,[8],4 µg/mL
same,MBC,"[8]; Mammaliicoccus sciuri, 24 h",0.125 µg/mL
same,MIC50,[9],0.5 µg/mL
same,MIC90,[9],1 µg/mL
same,MIC,[10],4 µg/mL
same,MBC50,[11],1 µg/mL
same,MBC90,[11],4 µg/mL
same,MBC,[11]; [36],0.125 µg/mL
same,MBC,[12],4 µg/mL
same,MIC,[13],2 µg/mL
same,MIC,[14],4 µg/mL
same,MIC50,[15],0.25 µg/mL
same,MIC90,[15],1 µg/mL
same,MBC,[16],4 µg/mL
same,MIC50,[17],0.5 µg/mL
same,MIC90,[17],1 µg/mL
same,MBC,[18],8 µg/mL
same,MIC,[19],0.5 µg/mL
same,MIC50,[19],0.5 µg/mL
same,MIC90,[19],1 µg/mL
same,MBC50,[20],2 µg/mL
same,MBC,"[20]; Staphylococcus simulans, 24 h",1 µg/mL
same,MIC,[21],0.5 µg/mL
same,MIC50,[21],0.5 µg/mL
same,MIC90,[21],1 µg/mL
same,MBC,[22],2 µg/mL
same,MBC50,[23],2 µg/mL
same,MBC,"[23]; Mammaliicoccus sciuri, 24 h",1 µg/mL
same,MBC50,[24],2 µg/mL
same,MBC,[24]; [36],1 µg/mL
same,MIC50,[25],0.25 µg/mL
same,MIC90,[25],1 µg/mL
same,MIC50,[26],0.25 µg/mL
same,MIC90,[26],1 µg/mL
same,MBC,[27],8 µg/mL
same,MIC50,[28],0.5 µg/mL
same,MIC90,[28],1 µg/mL
same,MIC50,[29],0.5 µg/mL
same,MIC90,[29],1 µg/mL
same,MIC,[30],2 µg/mL
same,MBC50,[31],1 µg/mL
same,MBC90,[31],4 µg/mL
same,MBC,"[31]; Staphylococcus hominis, 24 h",0.125 µg/mL
same,MBC50,[32],1 µg/mL
same,MBC90,[32],4 µg/mL
same,MBC,[32]; [35],0.125 µg/mL
same,MIC50,[33],0.25 µg/mL
same,MIC90,[33],1 µg/mL
same,MIC50,[34],0.5 µg/mL
same,MIC90,[34],1 µg/mL
